According to ChEMBL document CHEMBL3392964, “Design, synthesis, and evaluation of novel imidazo[1,2-a][1,3,5]triazines and their derivatives as focal adhesion kinase inhibitors with antitumor activity” (J Med Chem, 2015):
The source made the active and inactive calls. The rule behind the calls is not given here.

Experiments:
Focal adhesion kinase 1 [1] = molecular target: T1, Focal adhesion kinase 1 (Homo sapiens, UniProt Q05397); test: Inhibition of FAK phosphorylation at tyrosine 397 in human MDA-MB-231 cells after 48 hrs by FACEFAK ELISA; type: cell-based
Procedure, shortened: (§1)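 Cells in DMEM with 10% FBS, 3 × 10^3 per well, treated 48 h at 0.1, 1 and 10 μM. Fixed in 4% formaldehyde; antibodies to pTyr397-FAK or total FAK, HRP secondary, read at 450 nm. Crystal violet cell count at 595 nm. Phospho-FAK normalised to total FAK and cell number; fold decrease versus control, triplicate readings, three independent experiments.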
Target sequence in this assay (Q05397 2-1052 limits assumed): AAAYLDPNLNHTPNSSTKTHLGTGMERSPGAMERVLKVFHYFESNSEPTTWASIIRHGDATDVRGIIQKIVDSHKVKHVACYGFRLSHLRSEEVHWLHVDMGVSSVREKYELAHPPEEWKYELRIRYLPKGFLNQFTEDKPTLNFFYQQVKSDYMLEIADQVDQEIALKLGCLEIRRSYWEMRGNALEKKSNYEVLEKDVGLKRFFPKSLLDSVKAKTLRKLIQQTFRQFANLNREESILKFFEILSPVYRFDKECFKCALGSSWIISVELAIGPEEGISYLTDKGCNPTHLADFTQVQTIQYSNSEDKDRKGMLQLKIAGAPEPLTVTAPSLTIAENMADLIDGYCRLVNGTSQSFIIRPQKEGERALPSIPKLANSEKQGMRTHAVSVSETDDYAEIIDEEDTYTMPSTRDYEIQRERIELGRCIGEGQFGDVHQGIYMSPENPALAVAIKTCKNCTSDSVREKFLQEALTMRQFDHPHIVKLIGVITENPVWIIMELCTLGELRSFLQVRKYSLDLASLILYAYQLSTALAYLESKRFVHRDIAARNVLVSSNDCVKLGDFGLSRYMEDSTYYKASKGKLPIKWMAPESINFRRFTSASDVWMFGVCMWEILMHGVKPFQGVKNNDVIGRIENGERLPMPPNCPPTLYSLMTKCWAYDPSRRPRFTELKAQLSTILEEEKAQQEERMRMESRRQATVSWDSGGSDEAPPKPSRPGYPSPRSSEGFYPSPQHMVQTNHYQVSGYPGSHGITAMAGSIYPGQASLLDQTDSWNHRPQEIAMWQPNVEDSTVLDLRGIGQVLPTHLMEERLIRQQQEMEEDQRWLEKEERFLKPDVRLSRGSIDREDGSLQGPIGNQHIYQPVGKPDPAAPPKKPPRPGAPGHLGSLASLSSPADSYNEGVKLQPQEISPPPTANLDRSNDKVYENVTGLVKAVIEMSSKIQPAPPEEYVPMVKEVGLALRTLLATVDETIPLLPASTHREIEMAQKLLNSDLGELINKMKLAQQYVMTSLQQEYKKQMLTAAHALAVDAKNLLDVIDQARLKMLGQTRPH

Focal adhesion kinase 1 [2] = molecular target: T1, Focal adhesion kinase 1; test: Inhibition of FAK phosphorylation at tyrosine 397 in human PC3 cells after 48 hrs by FACEFAK ELISA; type: cell-based; conditions: PC-3; procedure, shortened: as §1
Target sequence in this assay (Q05397 2-1052 limits assumed): as above

[3] = Antiproliferative activity against human U87MG cells after 48 hrs by WST-1 assay; type: functional, cell-based, U-87MG ATCC; conditions: U-87 MG
Procedure, shortened: (§2)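 Exponentially growing cells in DMEM/10% FBS seeded at 5 × 10^3 per well, left overnight, then exposed 48 h to compounds diluted from DMSO; WST-1 added for 2 h, absorbance at 450 nm (reference 620 nm); viability as ratio to DMSO controls; three independent experiments, triplicate points; IC50 by nonlinear regression (log inhibitor vs normalized response, variable slope).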

[4] = Antiproliferative activity against human HCT116 cells after 48 hrs by WST-1 assay; type: functional, cell-based; conditions: HCT-116, 48 h; procedure, shortened: as §2
MDA-MB-231 [5] = test: Antiproliferative activity against human MDA-MB-231 cells after 48 hrs by WST-1 assay; type: functional, cell-based; conditions: MDA-MB-231, 48 h; procedure, shortened: as §2
[6] = Antiproliferative activity against human PC3 cells after 48 hrs by WST-1 assay; type: functional, cell-based; conditions: PC-3, 48 h; procedure, shortened: as §2
[7] = (§3) Inhibition of colony formation in human HCT116 cells after 2 weeks by crystal violet staining-based assay; type: functional, cell-based; conditions: HCT-116, 336 h
Procedure, shortened: (§4)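 Seeding: 250 cells per well for HCT-116, 300 for U87MG, MDA-MB-231 and PC-3; incubated overnight, then exposed to a range of concentrations for 2 weeks. Fixed in 4% paraformaldehyde 30 min at room temperature, stained with 0.1% crystal violet. Colonies over 50 cells counted; colony formation rate calculated; IC50 by nonlinear regression.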

HCT-116 [8] = test: as §3; type: functional, cell-based; procedure, shortened: as §4
MDA-MB-231 [9] = test: Inhibition of colony formation in human MDA-MB-231 cells after 2 weeks by crystal violet staining-based assay; type: functional, cell-based; procedure, shortened: as §4
U-87 MG [10] = test: Induction of apoptosis in human U87MG cells assessed as early apoptotic cells at 3 uM after 24 hrs by Annexin V-PE/7-AAD staining-based FACS analysis (reference value: 0.691%); type: functional, U-87MG ATCC
U-87 MG [11] = test: Induction of apoptosis in human U87MG cells assessed as late apoptotic cells at 3 uM after 24 hrs by Annexin V-PE/7-AAD staining-based FACS analysis (reference value: 1.59%); type: functional, U-87MG ATCC
U-87 MG [12] = test: Induction of apoptosis in human U87MG cells assessed as necrotic cells at 3 uM after 24 hrs by Annexin V-PE/7-AAD staining-based FACS analysis (reference value: 1.06%); type: functional, U-87MG ATCC
HCT-116 [13] = test: Induction of apoptosis in human HCT116 cells assessed as early apoptotic cells at 0.5 uM after 24 hrs by Annexin V-PE/7-AAD staining-based FACS analysis (reference value: 4.68%); type: functional
HCT-116 [14] = test: Induction of apoptosis in human HCT116 cells assessed as late apoptotic cells at 0.5 uM after 24 hrs by Annexin V-PE/7-AAD staining-based FACS analysis (reference value: 1.22%); type: functional
HCT-116 [15] = test: Induction of apoptosis in human HCT116 cells assessed as necrotic cells at 0.5 uM after 24 hrs by Annexin V-PE/7-AAD staining-based FACS analysis (reference value: 0.885%); type: functional
HCT-116 [16] = test: Induction of apoptosis in human HCT116 cells assessed as apoptotic cells at 0.5 uM after 24 hrs by Annexin V-PE/7-AAD staining-based FACS analysis relative to control; type: functional
Focal adhesion kinase 1 [17] = molecular target: T1, Focal adhesion kinase 1; test: Inhibition of FAK (unknown origin) using ULight-poly GT as substrate after 1.6 hrs by TR-FRET assay
Target sequence in this assay (Q05397 whole entry): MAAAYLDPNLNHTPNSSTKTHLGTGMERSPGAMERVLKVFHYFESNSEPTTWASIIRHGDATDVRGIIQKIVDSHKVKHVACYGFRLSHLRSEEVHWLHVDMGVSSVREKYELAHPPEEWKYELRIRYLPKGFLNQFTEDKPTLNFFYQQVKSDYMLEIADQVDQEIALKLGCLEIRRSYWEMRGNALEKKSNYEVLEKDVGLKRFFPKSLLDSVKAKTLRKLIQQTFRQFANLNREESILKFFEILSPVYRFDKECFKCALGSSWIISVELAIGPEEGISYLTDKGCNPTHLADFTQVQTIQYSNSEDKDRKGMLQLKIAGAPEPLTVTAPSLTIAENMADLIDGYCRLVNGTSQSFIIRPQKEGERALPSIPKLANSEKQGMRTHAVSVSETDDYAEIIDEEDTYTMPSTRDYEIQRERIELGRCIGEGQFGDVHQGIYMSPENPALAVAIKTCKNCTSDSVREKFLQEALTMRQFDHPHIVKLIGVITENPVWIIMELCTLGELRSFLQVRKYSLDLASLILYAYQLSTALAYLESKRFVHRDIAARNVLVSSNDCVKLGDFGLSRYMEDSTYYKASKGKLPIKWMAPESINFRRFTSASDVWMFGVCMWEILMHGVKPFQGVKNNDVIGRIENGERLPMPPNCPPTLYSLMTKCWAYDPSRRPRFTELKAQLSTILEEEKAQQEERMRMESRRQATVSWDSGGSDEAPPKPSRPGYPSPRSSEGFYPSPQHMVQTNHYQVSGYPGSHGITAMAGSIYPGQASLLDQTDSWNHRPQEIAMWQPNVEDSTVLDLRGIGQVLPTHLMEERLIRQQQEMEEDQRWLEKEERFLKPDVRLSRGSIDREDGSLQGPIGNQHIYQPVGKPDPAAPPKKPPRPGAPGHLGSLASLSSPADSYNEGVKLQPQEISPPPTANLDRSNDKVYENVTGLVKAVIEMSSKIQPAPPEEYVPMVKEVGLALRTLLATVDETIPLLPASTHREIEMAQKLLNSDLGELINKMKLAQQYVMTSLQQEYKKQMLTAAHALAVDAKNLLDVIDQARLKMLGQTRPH

HCT-116 [18] = test: Induction of apoptosis in human HCT116 cells at < 0.5 uM after 24 hrs by Annexin V-PE/7-AAD staining-based FACS analysis; type: functional, cell-based
[19] = Cell cycle arrest in human U87MG cells assessed as accumulation at G0/G1 phase at 3 uM after 24 hrs by propidium iodide staining-based flow cytometry (reference value: 61.7%); type: functional; conditions: U-87MG ATCC
Procedure, shortened: (§5)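 Cells plated at 10^5 per well, left overnight, then exposed 24 h to compound or vehicle; stained 15 min at 37 °C with propidium iodide/Triton buffer; DNA content by flow cytometry, phase distribution fitted by Dean–Jett–Fox; HCT-116 at 0.3–0.5 μM, U87-MG at 0.3–3 μM; significance by unpaired Student's t test; one representative experiment.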

[20] = Cell cycle arrest in human U87MG cells assessed as accumulation at S phase at 3 uM after 24 hrs by propidium iodide staining-based flow cytometry (reference value: 16%); type: functional; conditions: U-87MG ATCC; procedure, shortened: as §5
[21] = Cell cycle arrest in human U87MG cells assessed as accumulation at G2/M phase at 3 uM after 24 hrs by propidium iodide staining-based flow cytometry (reference value: 20%); type: functional; conditions: U-87MG ATCC; procedure, shortened: as §5
[22] = Cell cycle arrest in human HCT116 cells assessed as accumulation at G0/G1 phase at 0.5 uM after 24 hrs by propidium iodide staining-based flow cytometry (reference value: 63.8%); type: functional; conditions: HCT-116; procedure, shortened: as §5
[23] = Cell cycle arrest in human HCT116 cells assessed as accumulation at S phase at 0.5 uM after 24 hrs by propidium iodide staining-based flow cytometry (reference value: 17.7%); type: functional; conditions: HCT-116; procedure, shortened: as §5
[24] = Cell cycle arrest in human U87MG cells at < 3 uM after 24 hrs by propidium iodide staining-based flow cytometry; type: functional; conditions: U-87MG ATCC; procedure, shortened: as §5
[25] = Cell cycle arrest in human HCT116 cells at < 0.5 uM after 24 hrs by propidium iodide staining-based flow cytometry; type: functional; conditions: HCT-116; procedure, shortened: as §5
[26] = Cell cycle arrest in human U87MG cells assessed as accumulation at G2 phase at 3 uM after 24 hrs by propidium iodide staining-based flow cytometry relative to control; type: functional; conditions: U-87MG ATCC
Procedure, shortened: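 U87-MG cells plated at 10^5 per well, incubated overnight, then exposed to compound or vehicle control for 24 h. Cells stained with propidium iodide in PI/triton buffer for 15 min at 37 °C and analysed by flow cytometry. Cell-cycle phases were assigned by the Dean–Jett–Fox method. Significance was tested by unpaired Student's t test, and one representative experiment is shown.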

U-87MG ATCC [27] = test: Antimigratory activity in human U87MG cells after 30 mins by boyden chamber assay; type: functional, cell-based
[28] = Antiinvasive activity in human U87MG cells after 24 hrs by matrigel assay; type: functional, U-87MG ATCC
Procedure, shortened: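 U-87MG pre-exposed 24 h to compound or DMSO in 3% FBS, then 4 × 10^4 cells seeded in upper chamber of impedance-based CIM-16 plate (8 μm pore membrane) coated with Matrigel/collagen; lower chamber 10% FBS; cell index monitored at 37 °C, 5% CO2 for 12 h; slope (1/h) over set interval, DMSO slope set to 100; duplicate wells, repeated twice.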

U-87MG ATCC [29] = test: Antiinvasive activity in human U87MG cells after 30 mins by boyden chamber assay; type: functional, cell-based

inhibition (Focal adhesion kinase 1 [1]): Dose-dependent effect
inhibition (Focal adhesion kinase 1 [2]): Dose-dependent effect
IC50 (MDA-MB-231 [5]): 0.8 µM
IC50 [7]: 0.13 µM
IC50 (MDA-MB-231 [9]; MDA-MB-231, 336 h): 0.14 µM
IC50 (Focal adhesion kinase 1 [17]): 0.05 µM
Compound: C=COC(=O)NCc1ccc(Nc2nc(Nc3ccccc3C(=O)NC)n3ccnc3n2)cc1
IC50 [3]: 2.89 µM
IC50 [4]: 0.52 µM
IC50 [6]: 0.29 µM
inhibition (HCT-116 [8]): Dose-dependent effect
inhibition (MDA-MB-231 [9]): Dose-dependent effect
Activity (U-87 MG [10]): 0.756%
Activity (U-87 MG [11]): 0.997%
Activity (U-87 MG [12]): 0.804%
Activity (HCT-116 [13]): 13.3%
Activity (HCT-116 [14]): 16.1%
Activity (HCT-116 [15]): 7.77%
Activity (HCT-116 [16]): 25.9%
Activity (HCT-116 [18]): Active
Activity [19]: 34.3%
Activity [20]: 5.08%
Activity [21]: 58.8%
Activity [22]: 29.9%
Activity [23]: 11.6%
Activity [24]: Active
Activity [25]: Active
Ratio [26]: 2.9
Activity (U-87MG ATCC [27]): Dose-dependent effect
Activity [28]: 50%
Activity (U-87MG ATCC [29]): Dose-dependent effect
